Test results as given in article PMC6130785 (ACS Omega, 2018).

How the values were obtained:
PIKFYVE [1] = molecular target: T1, PIKFYVE (Homo sapiens, UniProt Q9Y2I7); test: PIKFYVE inhibition assay; assay type: biochemical
PIKFYVE [2] = molecular target: T1, PIKFYVE; test: Lipid kinase competition assay; assay type: binding; conditions: Table 2 / Figure 3 compound series, standard dose-response curve
Procedure, shortened: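 Competition binding: biotinylated kinase-specific control ligand on streptavidin magnetic beads formed affinity resin. DNA-tagged PIKFYVE, liganded beads and test compound were combined. Bound kinase was eluted and quantified by qPCR of its DNA tag. Kinase amount was plotted against test compound concentration, and Kd was fitted to a standard dose–response curve using the Hill equation.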

T1 sequence (Q9Y2I7 whole entry): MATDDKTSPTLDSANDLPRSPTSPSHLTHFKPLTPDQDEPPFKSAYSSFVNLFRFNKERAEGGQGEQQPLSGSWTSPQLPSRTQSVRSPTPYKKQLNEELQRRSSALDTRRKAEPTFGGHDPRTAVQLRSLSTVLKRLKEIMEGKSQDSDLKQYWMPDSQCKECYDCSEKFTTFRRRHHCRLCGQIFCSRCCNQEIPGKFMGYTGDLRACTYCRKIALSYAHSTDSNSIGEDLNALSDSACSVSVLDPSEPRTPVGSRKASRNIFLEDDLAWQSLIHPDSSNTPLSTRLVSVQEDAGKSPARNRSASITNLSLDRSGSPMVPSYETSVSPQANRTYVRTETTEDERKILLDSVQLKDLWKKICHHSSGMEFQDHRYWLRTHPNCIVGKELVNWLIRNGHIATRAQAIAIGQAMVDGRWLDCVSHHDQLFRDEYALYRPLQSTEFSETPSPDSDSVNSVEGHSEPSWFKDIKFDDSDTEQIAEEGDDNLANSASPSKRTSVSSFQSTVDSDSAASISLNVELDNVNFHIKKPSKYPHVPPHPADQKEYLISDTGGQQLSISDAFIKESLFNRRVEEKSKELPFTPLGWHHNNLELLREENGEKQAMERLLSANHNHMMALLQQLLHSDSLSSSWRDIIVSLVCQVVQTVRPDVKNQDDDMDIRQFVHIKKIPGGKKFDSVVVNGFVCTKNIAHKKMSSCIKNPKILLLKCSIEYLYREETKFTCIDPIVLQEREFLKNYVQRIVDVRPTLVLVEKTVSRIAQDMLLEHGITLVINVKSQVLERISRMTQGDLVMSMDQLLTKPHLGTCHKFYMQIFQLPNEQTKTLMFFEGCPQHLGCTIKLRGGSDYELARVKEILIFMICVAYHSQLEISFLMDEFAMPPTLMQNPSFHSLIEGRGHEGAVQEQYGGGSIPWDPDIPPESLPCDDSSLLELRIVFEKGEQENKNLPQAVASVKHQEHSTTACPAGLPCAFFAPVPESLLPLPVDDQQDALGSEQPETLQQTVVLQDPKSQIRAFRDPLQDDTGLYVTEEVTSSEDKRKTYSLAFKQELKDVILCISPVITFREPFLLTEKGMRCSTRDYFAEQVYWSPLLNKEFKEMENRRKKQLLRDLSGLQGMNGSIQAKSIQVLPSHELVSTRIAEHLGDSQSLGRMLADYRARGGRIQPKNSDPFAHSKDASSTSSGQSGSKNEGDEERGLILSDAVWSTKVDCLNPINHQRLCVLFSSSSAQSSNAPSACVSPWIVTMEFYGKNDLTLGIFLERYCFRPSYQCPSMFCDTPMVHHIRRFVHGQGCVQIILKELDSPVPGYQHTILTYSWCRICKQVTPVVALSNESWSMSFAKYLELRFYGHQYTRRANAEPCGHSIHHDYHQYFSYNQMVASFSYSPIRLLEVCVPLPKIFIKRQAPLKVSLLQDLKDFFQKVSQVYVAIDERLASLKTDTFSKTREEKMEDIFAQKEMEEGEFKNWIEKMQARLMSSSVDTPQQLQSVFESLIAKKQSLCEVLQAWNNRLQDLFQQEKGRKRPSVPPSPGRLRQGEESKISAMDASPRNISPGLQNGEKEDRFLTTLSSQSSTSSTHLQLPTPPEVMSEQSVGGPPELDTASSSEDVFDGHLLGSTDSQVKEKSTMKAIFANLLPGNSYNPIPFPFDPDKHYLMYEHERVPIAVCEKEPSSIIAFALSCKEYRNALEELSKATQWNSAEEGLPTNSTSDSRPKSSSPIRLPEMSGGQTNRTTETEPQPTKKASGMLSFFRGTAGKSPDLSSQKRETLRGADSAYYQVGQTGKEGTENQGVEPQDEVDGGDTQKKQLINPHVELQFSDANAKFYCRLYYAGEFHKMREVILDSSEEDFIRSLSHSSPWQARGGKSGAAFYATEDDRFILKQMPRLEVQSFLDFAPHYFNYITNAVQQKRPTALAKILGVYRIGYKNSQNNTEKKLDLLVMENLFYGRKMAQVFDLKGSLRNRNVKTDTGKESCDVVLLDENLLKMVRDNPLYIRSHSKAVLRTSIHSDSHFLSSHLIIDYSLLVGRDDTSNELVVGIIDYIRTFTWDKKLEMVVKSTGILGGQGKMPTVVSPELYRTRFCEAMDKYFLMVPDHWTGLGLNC

IC50 (PIKFYVE [1]): 446 nM
Kd (PIKFYVE [2]): > 500 nM
Compound: CCOC(=O)c1[nH]c2ccc(OC)cc2c1/C=C/C(=O)c1ccncc1 [2l, (E)-Ethyl 5-Methoxy-3-(3-oxo-3-(pyridin-4-yl)prop-1-en-1-yl)-[1H]-indole-2-carboxylate]
